Calls of active or inactive are those of the source. No cut-off for these calls is given here.
Assays:
[1] = molecular target: Hepatocyte growth factor receptor (Homo sapiens, UniProt P08581); test: Inhibition of c-MET (unknown origin) using biotinylated peptide as substrate at 10 uM by TR-FRET assay relative to control
[2] = molecular target: Proto-oncogene tyrosine-protein kinase Src (Homo sapiens, UniProt P12931); test: Inhibition of SRC (unknown origin) using fluorescence labeled peptide as substrate at 10 uM by IMAP assay relative to control
Chain of Proto-oncogene tyrosine-protein kinase Src (P12931 2-536 limits assumed): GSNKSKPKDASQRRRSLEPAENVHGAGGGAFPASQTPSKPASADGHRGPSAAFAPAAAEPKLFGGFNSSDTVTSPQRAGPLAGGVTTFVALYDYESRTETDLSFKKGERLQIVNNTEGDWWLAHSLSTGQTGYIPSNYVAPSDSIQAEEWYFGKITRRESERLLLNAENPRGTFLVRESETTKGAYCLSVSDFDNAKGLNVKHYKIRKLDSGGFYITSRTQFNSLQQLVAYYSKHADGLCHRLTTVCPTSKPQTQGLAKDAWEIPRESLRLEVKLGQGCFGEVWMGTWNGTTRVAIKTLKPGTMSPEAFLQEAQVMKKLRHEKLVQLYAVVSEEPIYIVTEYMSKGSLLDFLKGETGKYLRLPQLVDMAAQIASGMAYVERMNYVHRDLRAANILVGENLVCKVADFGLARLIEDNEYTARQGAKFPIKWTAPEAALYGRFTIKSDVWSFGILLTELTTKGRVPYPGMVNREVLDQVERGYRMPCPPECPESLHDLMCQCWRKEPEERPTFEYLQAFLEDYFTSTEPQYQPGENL
Summary of the method: (§1)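 IMAP fluorescence-polarization kinase assay at 10 µmol/L compound, run in triplicate by a contract lab. A fluorescently labeled substrate peptide is phosphorylated, then nanoparticles carrying trivalent metal bind the phosphopeptide and slow its rotation. Read-out is fluorescence polarization, expressed as percent inhibition.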

[3] = molecular target: Angiopoietin-1 receptor (Homo sapiens) (UniProt Q02763); test: Inhibition of TIE2 (unknown origin) using biotinylated peptide as substrate at 10 uM by TR-FRET assay relative to control
Chain of Angiopoietin-1 receptor (Homo sapiens) (Q02763 whole entry): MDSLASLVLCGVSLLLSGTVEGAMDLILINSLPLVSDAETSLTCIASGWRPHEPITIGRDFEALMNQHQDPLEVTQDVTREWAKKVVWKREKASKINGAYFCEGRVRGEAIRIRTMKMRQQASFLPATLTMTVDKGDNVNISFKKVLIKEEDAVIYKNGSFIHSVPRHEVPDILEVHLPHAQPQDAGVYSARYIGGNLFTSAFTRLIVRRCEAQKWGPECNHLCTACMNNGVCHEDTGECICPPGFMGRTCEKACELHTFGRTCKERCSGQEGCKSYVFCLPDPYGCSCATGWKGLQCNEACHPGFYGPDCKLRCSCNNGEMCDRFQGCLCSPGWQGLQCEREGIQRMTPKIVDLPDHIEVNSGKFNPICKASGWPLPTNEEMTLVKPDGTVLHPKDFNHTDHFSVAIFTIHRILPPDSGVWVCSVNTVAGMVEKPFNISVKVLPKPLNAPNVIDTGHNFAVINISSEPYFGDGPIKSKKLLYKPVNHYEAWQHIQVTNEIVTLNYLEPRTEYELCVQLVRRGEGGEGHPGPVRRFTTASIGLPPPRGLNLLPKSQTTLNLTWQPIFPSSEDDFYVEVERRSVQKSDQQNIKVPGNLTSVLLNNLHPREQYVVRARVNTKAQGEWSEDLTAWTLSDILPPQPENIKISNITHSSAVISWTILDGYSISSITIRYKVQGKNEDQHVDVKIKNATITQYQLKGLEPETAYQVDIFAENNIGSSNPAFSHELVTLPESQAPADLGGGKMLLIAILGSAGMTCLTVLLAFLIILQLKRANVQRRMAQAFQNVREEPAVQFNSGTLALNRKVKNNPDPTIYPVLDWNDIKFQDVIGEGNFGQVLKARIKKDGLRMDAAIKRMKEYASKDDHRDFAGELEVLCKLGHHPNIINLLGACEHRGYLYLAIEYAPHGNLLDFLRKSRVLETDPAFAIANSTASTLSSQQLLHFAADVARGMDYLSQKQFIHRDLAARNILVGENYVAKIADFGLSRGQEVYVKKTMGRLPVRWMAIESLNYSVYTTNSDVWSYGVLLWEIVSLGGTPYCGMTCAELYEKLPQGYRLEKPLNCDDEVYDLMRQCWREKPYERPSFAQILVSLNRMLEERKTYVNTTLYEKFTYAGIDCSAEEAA

[4] = molecular target: T1, Aurora kinase A (Homo sapiens) (UniProt O14965); test: Inhibition of AurA (unknown origin) using fluorescence labeled peptide as substrate at 10 uM by IMAP assay relative to control; summary of the method: as §1
T1 sequence (whole entry): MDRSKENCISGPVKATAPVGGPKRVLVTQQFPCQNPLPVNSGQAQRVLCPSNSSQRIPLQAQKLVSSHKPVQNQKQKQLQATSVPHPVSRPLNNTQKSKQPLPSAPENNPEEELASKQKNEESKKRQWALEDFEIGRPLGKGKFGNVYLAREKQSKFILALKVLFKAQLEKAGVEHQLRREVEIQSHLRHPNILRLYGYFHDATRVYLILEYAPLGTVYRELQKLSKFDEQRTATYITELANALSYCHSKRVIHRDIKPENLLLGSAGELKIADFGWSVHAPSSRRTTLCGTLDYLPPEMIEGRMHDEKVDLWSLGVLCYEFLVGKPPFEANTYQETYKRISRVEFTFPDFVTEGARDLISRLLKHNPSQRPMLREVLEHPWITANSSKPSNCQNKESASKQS

[5] = system: MDA-MB-231; test: Antimigratory activity against human MDA-MB-231 cells after 3.5 hrs by microscopy based Boyden chamber assay; assay type: functional, cell-based; details: MDA-MB-231, 3.5 h
Summary of the method: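 Modified Boyden chamber: MDA-MB-231 cells plated in 0.1% FCS medium, migrating through 8 µm pore membrane toward 1% FCS chemoattractant for 3.5 h; transmigrated cells counted microscopically in at least 5 random fields per well.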

[6] = system: MDA-MB-231; test: Anti-invasive activity against human MDA-MB-231 cells up to 3 uM after 5 hrs by matrigel assay; assay type: functional, cell-based
Summary of the method: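 MDA-MB-231 cells (7000/well) seeded on polymerized 3 mg/mL Matrigel (set ≥16 h at 37°C) in serum-free medium; inhibitor added at seeding, aggregates forming over 5 h.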

[7] = Selectivity ratio of compound effect for anti-invasive activity against human MDA-MB-231 cells to IC50 for AXL (unknown origin) phosphorylation
[8] = molecular target: Mitogen-activated protein kinase kinase kinase kinase 5 (Homo sapiens, UniProt Q9Y4K4); test: Binding affinity to MAP4K5 in SILAC-labeled human MDA-MB-231 cells lysate by mass spectrometry based kinAffinity assay; assay type: subcellular
Summary of the method: (§2)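 Chemical proteomics: MDA-MB-231 lysate bound to matrix of immobilized broad kinase inhibitors at several densities (BC50), then competed with increasing free compound (CC50); proteins quantified by mass spectrometry, Kd via Cheng-Prusoff. Two competition formats run in parallel to check equilibrium.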

[9] = molecular target: Activin receptor type-1 (Homo sapiens, UniProt Q04771); test: Binding affinity to ACVR1 in SILAC-labeled human MDA-MB-231 cells lysate by mass spectrometry based kinAffinity assay; assay type: subcellular; summary of the method: as §2
[10] = molecular target: Tyrosine-protein kinase Fyn (Homo sapiens, UniProt P06241); test: Binding affinity to FYN in SILAC-labeled human MDA-MB-231 cells lysate by mass spectrometry based kinAffinity assay; assay type: subcellular; summary of the method: as §2
Chain of Tyrosine-protein kinase Fyn (P06241 whole entry): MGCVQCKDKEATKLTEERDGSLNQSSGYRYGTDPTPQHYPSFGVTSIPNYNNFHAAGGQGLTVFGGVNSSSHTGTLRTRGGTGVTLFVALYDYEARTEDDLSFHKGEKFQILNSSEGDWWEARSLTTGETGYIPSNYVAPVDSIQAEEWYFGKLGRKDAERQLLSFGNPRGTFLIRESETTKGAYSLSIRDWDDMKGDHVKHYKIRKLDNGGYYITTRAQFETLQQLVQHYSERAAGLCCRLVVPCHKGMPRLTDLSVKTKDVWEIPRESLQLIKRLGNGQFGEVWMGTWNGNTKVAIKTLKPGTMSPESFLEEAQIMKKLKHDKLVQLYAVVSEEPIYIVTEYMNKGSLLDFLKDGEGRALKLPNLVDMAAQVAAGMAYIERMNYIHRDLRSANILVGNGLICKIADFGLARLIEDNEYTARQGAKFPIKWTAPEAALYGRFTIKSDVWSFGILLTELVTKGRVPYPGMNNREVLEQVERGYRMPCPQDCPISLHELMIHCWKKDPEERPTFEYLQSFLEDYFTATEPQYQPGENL

[11] = molecular target: Tyrosine-protein kinase ABL2 (Homo sapiens, UniProt P42684); test: Binding affinity to ABL2 in SILAC-labeled human MDA-MB-231 cells lysate by mass spectrometry based kinAffinity assay; assay type: subcellular; summary of the method: as §2
Chain of Tyrosine-protein kinase ABL2 (P42684 whole entry): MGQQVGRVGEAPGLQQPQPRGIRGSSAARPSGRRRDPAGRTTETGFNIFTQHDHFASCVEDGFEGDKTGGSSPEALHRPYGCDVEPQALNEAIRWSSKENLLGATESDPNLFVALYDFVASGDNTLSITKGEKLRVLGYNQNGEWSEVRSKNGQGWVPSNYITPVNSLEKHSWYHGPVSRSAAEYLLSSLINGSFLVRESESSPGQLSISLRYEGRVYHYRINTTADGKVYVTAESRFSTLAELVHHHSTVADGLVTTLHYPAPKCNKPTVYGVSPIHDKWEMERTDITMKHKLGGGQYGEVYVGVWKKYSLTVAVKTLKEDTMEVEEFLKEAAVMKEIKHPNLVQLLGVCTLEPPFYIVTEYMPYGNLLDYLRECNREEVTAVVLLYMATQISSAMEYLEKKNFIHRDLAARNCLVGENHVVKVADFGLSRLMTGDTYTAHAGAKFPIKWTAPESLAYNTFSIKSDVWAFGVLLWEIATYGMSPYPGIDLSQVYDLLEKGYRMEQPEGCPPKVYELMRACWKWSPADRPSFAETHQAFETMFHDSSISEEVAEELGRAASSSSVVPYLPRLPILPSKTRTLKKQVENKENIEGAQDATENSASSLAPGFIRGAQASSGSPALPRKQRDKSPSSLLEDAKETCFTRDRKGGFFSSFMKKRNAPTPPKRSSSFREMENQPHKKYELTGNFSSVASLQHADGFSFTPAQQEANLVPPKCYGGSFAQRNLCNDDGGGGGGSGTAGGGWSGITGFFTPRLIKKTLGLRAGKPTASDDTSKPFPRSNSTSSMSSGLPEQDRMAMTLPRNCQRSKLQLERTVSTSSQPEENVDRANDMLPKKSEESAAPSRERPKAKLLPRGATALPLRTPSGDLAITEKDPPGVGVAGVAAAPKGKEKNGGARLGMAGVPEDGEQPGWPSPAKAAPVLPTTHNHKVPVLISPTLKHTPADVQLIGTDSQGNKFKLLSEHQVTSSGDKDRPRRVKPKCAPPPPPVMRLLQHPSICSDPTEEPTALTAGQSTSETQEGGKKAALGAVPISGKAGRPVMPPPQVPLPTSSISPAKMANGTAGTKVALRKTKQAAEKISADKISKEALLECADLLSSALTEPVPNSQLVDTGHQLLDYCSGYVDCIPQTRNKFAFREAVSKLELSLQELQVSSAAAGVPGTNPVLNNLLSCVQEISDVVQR

[12] = molecular target: Tyrosine-protein kinase Yes (Homo sapiens, UniProt P07947); test: Binding affinity to YES in SILAC-labeled human MDA-MB-231 cells lysate by mass spectrometry based kinAffinity assay; assay type: subcellular
Summary of the method: (§3)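 MDA-MB-231 lysate applied to KinAffinity matrix of immobilized broadband kinase inhibitors at graded densities to obtain BC50 per target. Competition then run with increasing free compound to give CC50; Kd derived by Cheng-Prusoff. Two competition experiments in parallel to check equilibrium, one with lysate pre-incubated with compound before adding matrix. Quantitation by mass spectrometry.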

[13] = molecular target: Inhibitor of nuclear factor kappa-B kinase subunit epsilon (Homo sapiens, UniProt Q14164); test: Binding affinity to IKKE in SILAC-labeled human MDA-MB-231 cells lysate by mass spectrometry based kinAffinity assay; assay type: subcellular; summary of the method: as §2
[14] = molecular target: 5'-AMP-activated protein kinase subunit beta-1 (Homo sapiens, UniProt Q9Y478); test: Binding affinity to PRKAB1 in SILAC-labeled human MDA-MB-231 cells lysate by mass spectrometry based kinAffinity assay; assay type: subcellular; summary of the method: as §3
Chain of 5'-AMP-activated protein kinase subunit beta-1 (Q9Y478 whole entry): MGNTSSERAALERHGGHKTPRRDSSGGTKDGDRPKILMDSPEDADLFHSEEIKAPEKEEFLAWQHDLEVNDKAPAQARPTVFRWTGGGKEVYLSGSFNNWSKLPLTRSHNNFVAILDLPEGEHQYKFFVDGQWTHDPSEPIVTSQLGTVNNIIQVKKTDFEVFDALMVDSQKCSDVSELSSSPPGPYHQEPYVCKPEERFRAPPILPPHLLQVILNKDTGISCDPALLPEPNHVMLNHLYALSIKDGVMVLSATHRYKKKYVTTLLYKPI

[15] = molecular target: Mitogen-activated protein kinase kinase kinase kinase 3 (Homo sapiens, UniProt Q8IVH8); test: Binding affinity to MAP4K3 in SILAC-labeled human MDA-MB-231 cells lysate by mass spectrometry based kinAffinity assay; assay type: subcellular; summary of the method: as §2
[16] = molecular target: TRAF family member-associated NF-kappa-B activator (Homo sapiens, UniProt Q92844); test: Binding affinity to TANK in SILAC-labeled human MDA-MB-231 cells lysate by mass spectrometry based kinAffinity assay; assay type: subcellular; summary of the method: as §3
[17] = molecular target: Mitogen-activated protein kinase kinase kinase 2 (Homo sapiens, UniProt Q9Y2U5); test: Binding affinity to MAP3K2 in SILAC-labeled human MDA-MB-231 cells lysate by mass spectrometry based kinAffinity assay; assay type: subcellular; summary of the method: as §2
[18] = molecular target: Focal adhesion kinase 1 (Homo sapiens, UniProt Q05397); test: Binding affinity to FAK in SILAC-labeled human MDA-MB-231 cells lysate by mass spectrometry based kinAffinity assay; assay type: subcellular; summary of the method: as §2
[19] = Permeability of the compound in 0.025 M phosphate buffer at pH 7.4 assessed drug flux level after 5 hrs by PAMPA; assay type: ADME; details: pH 7.4, 5 h
Summary of the method: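 PAMPA: donor at 0.5 mM in pH 7.4 0.025 M phosphate buffer, diluted from 1 mM DMSO stock. Filters are coated with 1% phosphatidylcholine in dodecane, and the acceptor is 50% DMSO in phosphate buffer. Incubated 5 h at room temperature with gentle shaking. Donor and acceptor are analyzed by HPLC-UV to calculate Papp. Three plates were run on different days.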

[20] = Intrinsic clearance in human liver microsomes at 5 uM after 60 mins in presence of NADPH by LC-MS/MS analysis; assay type: ADME, Microsome; details: read-out: CLH
Summary of the method: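 Compound at 5 µM with 1 mg/mL human or mouse liver microsomes plus an NADPH-regenerating system, in 100 mM potassium phosphate at 37°C. Reactions were stopped with acetonitrile at sampling times. Percent remaining versus time 0 was measured by HPLC, in duplicate.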

[21] = Clearance in mouse at 1 to 2 mg/kg, iv by LC/MS/MS analysis; assay type: ADME, organism-based; details: in vivo
[22] = Toxicity in mouse assessed as drug tolerability at 300 mg/kg, po; assay type: organism-based; details: in vivo

Chain of Hepatocyte growth factor receptor (P08581 whole entry): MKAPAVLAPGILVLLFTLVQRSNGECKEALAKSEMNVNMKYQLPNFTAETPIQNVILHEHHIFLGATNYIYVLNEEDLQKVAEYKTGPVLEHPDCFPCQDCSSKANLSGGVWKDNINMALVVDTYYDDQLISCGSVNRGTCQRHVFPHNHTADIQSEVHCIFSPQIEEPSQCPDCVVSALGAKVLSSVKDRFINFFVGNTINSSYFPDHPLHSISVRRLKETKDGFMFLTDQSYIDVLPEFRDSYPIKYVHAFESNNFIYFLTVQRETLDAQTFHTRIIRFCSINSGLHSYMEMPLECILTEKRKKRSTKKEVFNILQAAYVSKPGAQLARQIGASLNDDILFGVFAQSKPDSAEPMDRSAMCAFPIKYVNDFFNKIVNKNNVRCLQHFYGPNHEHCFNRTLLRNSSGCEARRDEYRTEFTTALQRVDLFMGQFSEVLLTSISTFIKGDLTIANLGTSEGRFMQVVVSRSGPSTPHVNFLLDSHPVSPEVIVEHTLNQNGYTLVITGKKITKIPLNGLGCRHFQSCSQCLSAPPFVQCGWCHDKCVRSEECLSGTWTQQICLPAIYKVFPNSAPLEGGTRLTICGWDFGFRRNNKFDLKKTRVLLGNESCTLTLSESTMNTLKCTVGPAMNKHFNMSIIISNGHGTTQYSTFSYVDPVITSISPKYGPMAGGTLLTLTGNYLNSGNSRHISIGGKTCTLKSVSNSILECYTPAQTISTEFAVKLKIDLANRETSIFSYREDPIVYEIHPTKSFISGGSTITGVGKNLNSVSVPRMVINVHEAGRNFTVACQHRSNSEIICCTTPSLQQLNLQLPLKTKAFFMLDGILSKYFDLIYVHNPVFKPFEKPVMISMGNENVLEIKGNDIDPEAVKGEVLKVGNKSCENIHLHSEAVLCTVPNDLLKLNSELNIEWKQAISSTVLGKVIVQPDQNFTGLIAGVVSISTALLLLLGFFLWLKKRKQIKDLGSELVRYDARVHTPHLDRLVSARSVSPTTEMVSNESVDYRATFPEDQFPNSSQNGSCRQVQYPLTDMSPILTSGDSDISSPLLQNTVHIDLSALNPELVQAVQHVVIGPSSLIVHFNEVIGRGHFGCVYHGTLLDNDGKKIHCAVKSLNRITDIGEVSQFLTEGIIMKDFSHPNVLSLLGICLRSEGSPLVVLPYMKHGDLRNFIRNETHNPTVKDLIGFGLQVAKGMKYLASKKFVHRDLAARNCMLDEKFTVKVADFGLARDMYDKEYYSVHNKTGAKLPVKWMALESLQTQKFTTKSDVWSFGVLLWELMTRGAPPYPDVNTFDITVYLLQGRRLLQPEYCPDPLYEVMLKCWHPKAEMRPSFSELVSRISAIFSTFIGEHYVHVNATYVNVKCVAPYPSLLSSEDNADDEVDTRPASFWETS

Row | Efficacy [1] | Efficacy [2] | Efficacy [3] | Efficacy [4] | IC50 [5] | Kd(free) [8] | Kd(free) [9] | Kd(free) [10] | Kd(free) [11] | Kd(free) [12] | Kd(free) [13] | Kd(free) [14] | Kd(free) [15] | Kd(free) [16] | Kd(free) [17] | Kd(free) [18] | SMILES | inhibition [6] | Selectivity ratio [7] | permeability [19] | microsomal CLint at 5 µM [20] | also measured
1 | 83 to 100% | 83 to 100% | 83 to 100% | 83 to 100% | 4.6 µM |  |  |  |  |  |  |  |  |  |  |  | COc1cc2c(Oc3ccc(NS(=O)(=O)c4ccccc4C(F)(F)F)cc3F)ccnc2cc1OCCCN1CCN(C)CC1 | Active | 2 - 6 |  |  | 
2 | 83 to 100% | 83 to 100% | 83 to 100% | 83 to 100% | 1.5 µM | 0.008 µM | > 0.07 µM | 0.038 µM | 0.016 µM | 0.04 µM | 0.122 µM | 2.279 µM | 1.367 µM | 1.567 µM | 5.518 µM | 2.212 µM | COc1cc2c(Oc3ccc(NS(=O)(=O)c4c(F)cccc4F)cc3F)ccnc2cc1OCCCN1CCN(C)CC1 | Active | 2 - 6 |  |  | 
3 | 83 to 100% | 83 to 100% | 83 to 100% | 83 to 100% | 2.5 µM | 0.024 µM | 0.052 µM | 0.064 µM | 0.071 µM | 0.178 µM | 0.282 µM | 1.257 µM | 2.08 µM | 3.418 µM | 4.396 µM | 4.445 µM | COc1cc2c(Oc3ccc(NS(=O)(=O)c4cc(F)ccc4F)cc3F)ccnc2cc1OCCCN1CCN(C)CC1 | Active | 2 - 6 | 24.3% | 60.5 µL/min/mg | clearance [21]: 0.4 L/h/kg; Activity [22]: Non-Toxic

Row | SMILES | Efficacy [1] | Efficacy [2] | Efficacy [3] | Efficacy [4] | IC50 [5] | Kd(free) [8] | Kd(free) [9] | Kd(free) [10] | Kd(free) [11] | Kd(free) [12] | Kd(free) [13] | Kd(free) [14] | Kd(free) [15] | Kd(free) [16] | Kd(free) [17] | Kd(free) [18] | inhibition [6] | Selectivity ratio [7] | permeability [19] | microsomal CLint at 5 µM [20] | also measured
4 | COc1cc2c(Oc3ccc(NS(=O)(=O)c4cc(F)ccc4F)cc3F)ccnc2cc1OCCCN1CCCC(C)C1 (stereo not drawn) | 83 to 100% | 83 to 100% | 83 to 100% | 83 to 100% | 3.3 µM |  |  |  |  |  |  |  |  |  |  |  | Active | 2 - 6 | 46.1% | 18.3 µL/min/mg | clearance [21]: 0.7 L/h/kg; Activity [22]: Non-Toxic

From ChEMBL document CHEMBL4371006, “Discovery of N-[4-(Quinolin-4-yloxy)phenyl]benzenesulfonamides as Novel AXL Kinase Inhibitors” (J Med Chem, 2018)
